Results on 14 molecules are retold here after ChEMBL document CHEMBL5346932, “Structure-activity relationships of actively FhuE transported rifabutin derivatives with potent activity against Acinetobacter baumannii” (Eur J Med Chem, 2023).

As a reminder, the MIC is the lowest concentration that inhibits growth of the organism.

Converted amounts (≈) assume the structure as drawn.

In one test the test system is Acinetobacter baumannii. In words: Antibacterial activity against Acinetobacter baumannii HUMC1 cultured in RPMI 1640 medium supplemented with 10% FCS assessed as bacterial growth inhibition incubated for 20 hrs by CLSI based microbroth dilution method. Type of test: functional. The note with it: 20 h. The gist of the method:
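CLSI broth microdilution in RPMI 1640 + 10% FCS in place of CAMHB. Compounds in 2-fold dilution series; inoculum 5×10^5 CFU/mL. Plates held static at 35 °C for 20 h. MIC read visually as the lowest concentration with no visible growth. […] is the reciprocal of this MIC.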
For orientation: Dilution methods test growth across graded concentrations, often in twofold steps.
On to `CO[C@H]1/C=C/O[C@@]2(C)Oc3c(C)c(O)c4c(c3C2=O)C2=NC3(CCN(C5CCCC5)CC3)NC2=C(NC(=O)/C(C)=C\C=C\[C@H](C)[C@H](O)[C@@H](C)[C@@H](O)[C@@H](C)[C@H](OC(C)=O)[C@@H]1C)C4=O` (stereo in doubt; form 2), for which the MIC amounted to 0.004 µg/mL (≈ 0.00466 µM).
Take `CO[C@H]1/C=C/O[C@@]2(C)Oc3c(C)c(O)c4c(c3C2=O)C2=NC3(CCN(CC5CCCCC5)CC3)NC2=C(NC(=O)/C(C)=C\C=C\[C@H](C)[C@H](O)[C@@H](C)[C@@H](O)[C@@H](C)[C@H](OC(C)=O)[C@@H]1C)C4=O` (stereo in doubt; form 2): the MIC stood at 0.03 µg/mL (≈ 0.0338 µM).

The same test, now with this note: Acinetobacter baumannii, HUMC1, 20 h, read-out: MIC.
On to `CO[C@H]1/C=C/O[C@@]2(C)Oc3c(C)c(O)c4c(c3C2=O)C2=NC3(CCN(CC#N)CC3)NC2=C(NC(=O)/C(C)=C\C=C\[C@H](C)[C@H](O)[C@@H](C)[C@@H](O)[C@@H](C)[C@H](OC(C)=O)[C@@H]1C)C4=O`, for which the minimum inhibitory concentration (MIC) turned out to be 0.25 µg/mL (≈ 0.301 µM).
Turning to `CO[C@H]1/C=C/O[C@@]2(C)Oc3c(C)c(O)c4c(c3C2=O)C2=NC3(CCN([C@H]5CCCO5)CC3)NC2=C(NC(=O)/C(C)=C\C=C\[C@H](C)[C@H](O)[C@@H](C)[C@@H](O)[C@@H](C)[C@H](OC(C)=O)[C@@H]1C)C4=O`, the MIC came out at 0.016 µg/mL (≈ 0.0186 µM).
In the case of `CO[C@H]1/C=C/O[C@@]2(C)Oc3c(C)c(O)c4c(c3C2=O)C2=NC3(CC[N+](C)(C)CC3)NC2=C(NC(=O)/C(C)=C\C=C\[C@H](C)[C@H](O)[C@@H](C)[C@@H](O)[C@@H](C)[C@H](OC(C)=O)[C@@H]1C)C4=O.[I-]`, the MIC is 8 µg/mL.
For the molecule `CO[C@H]1/C=C/O[C@@]2(C)Oc3c(C)c(O)c4c(c3C2=O)C2=NC3(CCN(C(C)(C)CC(C)(C)C)CC3)NC2=C(NC(=O)/C(C)=C\C=C\[C@H](C)[C@H](O)[C@@H](C)[C@@H](O)[C@@H](C)[C@H](OC(C)=O)[C@@H]1C)C4=O`, the MIC stood at 0.03 µg/mL (≈ 0.0332 µM).
Take `CO[C@H]1/C=C/O[C@@]2(C)Oc3c(C)c(O)c4c(c3C2=O)C2=NC3(CCN(C5CCN(C)CC5)CC3)NC2=C(NC(=O)/C(C)=C\C=C\[C@H](C)[C@H](O)[C@@H](C)[C@@H](O)[C@@H](C)[C@H](OC(C)=O)[C@@H]1C)C4=O`: the MIC came out at 0.25 µg/mL (≈ 0.282 µM).
For the molecule `CO[C@H]1/C=C/O[C@@]2(C)Oc3c(C)c(O)c4c(c3C2=O)C2=NC3(CCN(C5CCOCC5)CC3)NC2=C(NC(=O)/C(C)=C\C=C\[C@H](C)[C@H](O)[C@@H](C)[C@@H](O)[C@@H](C)[C@H](OC(C)=O)[C@@H]1C)C4=O`, the MIC is 0.008 µg/mL (≈ 0.00914 µM).
As to `CO[C@H]1/C=C/O[C@@]2(C)Oc3c(C)c(O)c4c(c3C2=O)C2=NC3(CCN(C5CCCC(C)C5)CC3)NC2=C(NC(=O)/C(C)=C\C=C\[C@H](C)[C@H](O)[C@@H](C)[C@@H](O)[C@@H](C)[C@H](OC(C)=O)[C@@H]1C)C4=O` (some centres undefined), the MIC turned out to be 0.03 µg/mL (≈ 0.0338 µM).
The same measure, in the same setting: the same measure for `CO[C@H]1/C=C/O[C@@]2(C)Oc3c(C)c(O)c4c(c3C2=O)C2=NC3(CCOCC3)NC2=C(NC(=O)/C(C)=C\C=C\[C@H](C)[C@H](O)[C@@H](C)[C@@H](O)[C@@H](C)[C@H](OC(C)=O)[C@@H]1C)C4=O`: 2 µg/mL (≈ 2.53 µM).
Still for that read-out and setting: the figure for `CO[C@H]1/C=C/O[C@@]2(C)Oc3c(C)c(O)c4c(c3C2=O)C2=NC3(CCN(C(C)=O)CC3)NC2=C(NC(=O)/C(C)=C\C=C\[C@H](C)[C@H](O)[C@@H](C)[C@@H](O)[C@@H](C)[C@H](OC(C)=O)[C@@H]1C)C4=O` is 4 µg/mL (≈ 4.8 µM).
In the case of `CO[C@H]1/C=C/O[C@@]2(C)Oc3c(C)c(O)c4c(c3C2=O)C2=NC3(CCN(CC5CCCCC5)CC3)NC2=C(NC(=O)/C(C)=C\C=C\[C@H](C)[C@H](O)[C@@H](C)[C@@H](O)[C@@H](C)[C@H](OC(C)=O)[C@@H]1C)C4=O` (stereo in doubt; form 1), the MIC was 0.06 µg/mL (≈ 0.0676 µM).
With `C#CCCN1CCC2(CC1)N=C1C(=C3NC(=O)/C(C)=C\C=C\[C@H](C)[C@H](O)[C@@H](C)[C@@H](O)[C@@H](C)[C@H](OC(C)=O)[C@H](C)[C@@H](OC)/C=C/O[C@@]4(C)Oc5c(C)c(O)c(c1c5C4=O)C3=O)N2`, the MIC was found to be 0.004 µg/mL (≈ 0.00475 µM).
In the case of `CO[C@H]1/C=C/O[C@@]2(C)Oc3c(C)c(O)c4c(c3C2=O)C2=NC3(CCN(C[C@H]5CCCO5)CC3)NC2=C(NC(=O)/C(C)=C\C=C\[C@H](C)[C@H](O)[C@@H](C)[C@@H](O)[C@@H](C)[C@H](OC(C)=O)[C@@H]1C)C4=O`, the minimum inhibitory concentration (MIC) was 0.125 µg/mL (≈ 0.143 µM).
